High-throughput results deposited in PubChem by SRMLSC.
This is one part of a sample in which hits are shown more often than they occur.
H69AR inhibit – blocks growth of human H69AR lung tumor cells. H69AR lung tumor viability, ATP luminescence, 72 h; stronger effect = lower value. viability, % at 10 µM. 6% of 85,000 active;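 active = viability at or below 40%; inactive = viability above 40%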;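 also: multidrug resistant small cell line overexpressing MRP-1 efflux transporter; 100% = mean luminescence of untreated control wells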
bCat KO growth – beta-catenin-lacking colon tumor cell growth suppression. AID 818. HCT116 beta-catenin knockout viability, CellTiter-Glo, 60 h; stronger effect = lower value. 1.5% of 140,000 active. viability, % at 10 µM;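 active = viability at or under a set limit, the compound median less 4 SD, cut at about 6% in these data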;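 also: 0% = Hyamine 1622 control at 20 µM and 100% = untreated cell control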
PTEN del growth – PTEN-deleted cell growth suppression. HCT116 PTEN-null viability, CellTiter-Glo, 60 h; stronger effect = lower value. viability, % at 10 µM. 1.2% of 140,000 active. AID 827;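 active = viability at or below a set limit, 4 SD under the median of all tested compounds, cut at about 3.7% in these data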;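 also: PTEN knockout HCT116 line with beta catenin targeted HCT116 as companion control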
Lung fibro prol – blocks proliferation of human lung fibroblasts. LL 47 human lung fibroblast viability, ATP luminescence; stronger effect = lower value. viability, % at 10 µM. 1.1% of 85,000 active. AID 719;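 active = viability at or below 50% in the single dose screen; inactive = viability above 50%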;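 also: compound exposure lasted 72 h before the ATP readout; 100% = median luminescence of untreated cell-only wells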
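Times – overnight cell rest, 72 h compound treatment at 37 °C · Test system – human lung fibroblast line LL 47, low passage · Amount – 1,150 cells in each well · Controls – cell-only wells, no compound · Doses – 0.1% DMSO in all compound wells · Measured by – CellTiter-Glo luminescence · Buffer or medium – IMEM plus 15% FBS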
HUVEC inhibit – human endothelial cell proliferation inhibition; HUVEC proliferation, CellTiter-Glo luminescence, 72 h; stronger effect = lower value; viability, % at 10 µM (by protocol); 1.1% of 86,000 active; AID 648;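 active = viability at or below 30%; inactive = viability above 30%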;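 also: 100% = median luminescence of DMSO-only cell control wells on each plate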
* = called active by the depositor; / = not tested or not shown.

SMILES	H69AR inhibit	bCat KO growth	PTEN del growth	Lung fibro prol	HUVEC inhibit
Cc1cc(C)n(-c2nc3ccccc3c(=O)n2OCC(=O)N(C)C)n1	95	100	87	97	92
CCNC1=C(Cl)C(=O)c2ccccc2C1=O	41	19	31	69	101
Cc1cc(/C=N/n2cnnc2)c(C)n1-c1cc(Cl)ccc1Cl	93	73	77	93	102
CCC(C(=O)O/N=C(\N)c1ccc(C)cc1)c1ccccc1 (configuration not stated)	53	100	100	93	86
COc1ccc2cc(CN(C(=O)Nc3ccccc3OC)C3CCCC3)c(=O)[nH]c2c1	25*	48	42	89	71
COc1cccc(CNC(=O)c2nnn(CC(=O)Nc3ccc(C)c(C)c3)c2N)c1	51	88	77	59	74
COc1ccc(C2CC(c3ccccc3)=NN2C(=O)COC(=O)c2cc(S(=O)(=O)N3CCOCC3)ccc2F)cc1 (configuration not stated)	/	83	85	/	/
Cn1nc(-c2ccc(Cl)cc2)c2cc(C(=O)NCCCN3CCOCC3)sc21	43	15	27	39*	2.9*
c1ccc2c(Nc3nc(N4CCOCC4)c4ccccc4n3)cccc2c1	/	62	48	/	/
Cc1ccccc1NCc1ccc(O)c2ncccc12	72	12	11	93	84
CCn1c2ccccc2c2cc(NC(C)=O)ccc21	100	93	90	106	81
CN(C(=O)c1ccc(C(=O)N(C)C2CCCCC2)cc1)C1CCCCC1	90	/	/	89	95
CCOc1cc(C2Nc3cccc4cccc(c34)N2)ccc1O	36*	89	94	98	61
COc1ccc(OC(C)C(=O)N2CCC(C)CC2)cc1 (configuration not stated)	98	87	96	109	108
CCOc1ccc(-c2[nH]ncc2Oc2ccccc2OCC)c(O)c1	12*	65	61	71	76
CCC(=O)N1CCc2cc(S(=O)(=O)CCC(=O)Nc3nc(C)cs3)ccc21	1.8*	60	59	88	92
CCOc1ccccc1Nc1nnc(SCC(=O)Nc2cccc(S(=O)(=O)NC3=NCCCCC3)c2)s1	/	62	70	/	/
CC(=O)OCCNc1cc(SCc2ccco2)c2nonc2c1[N+](=O)[O-]	/	1.1*	1.0*	/	/
CC(C)(C)c1cc(N)on1	/	94	93	/	/
COc1cc(NC(=O)COC(=O)/C=C/c2c(C)nn(C3CCS(=O)(=O)C3)c2Cl)cc(OC)c1OC (configuration not stated)	/	78	90	/	/
COc1cc2[nH]c(=O)n(CCC(=O)N3CCN(c4cccc(C)c4C)CC3)c(=O)c2cc1OC	2.4*	96	99	89	44
Cc1cccc(-c2nc(CSCC(=O)N3CCN(Cc4ccc5c(c4)OCO5)CC3)c(C)o2)c1	33*	12	18	95	88
CCOc1ccc2noc3c2c1C(=O)c1ccccc1-3	/	78	76	/	/
C=CCN1C(=O)/C(=C/c2ccc(N(C)C)cc2)S/C1=N\c1nnc(CC)s1	26*	76	73	87	63
CSc1sc(C(=O)O)c(C)c1C(C)=O	/	99	104	/	/
SMILES	H69AR inhibit	bCat KO growth	PTEN del growth	Lung fibro prol	HUVEC inhibit
COc1ccc(S(=O)(=O)Oc2ccc3c(c2)O/C(=C\c2cccnc2)C3=O)cc1	17*	29	21	94	93
Cc1ccc(NC(=O)CSc2nnc([C@@H]3CCCN3C(=O)OC(C)(C)C)o2)c(C)c1	35*	99	105	103	99
CCOC(=O)N1CCN(C(=O)c2ccc3c(=O)n(CCC4=CCCCC4)c(=O)[nH]c3c2)CC1	39*	82	87	89	85
CCOc1cc(N2CCOCC2)c(OCC)cc1NC(=O)c1cc(-c2ccco2)nc2ccccc12	4.0*	71	66	9.1*	15*
Cc1nn(-c2cc(N3CCCC3)ccc2[N+](=O)[O-])c(=O)c2ccccc12	33*	91	88	103	83
COc1ccccc1-n1nc(C(=O)Nc2ccc3c(c2)OCO3)c2ccccc2c1=O	42	81	81	85	74
O=C(c1ccc2c3c(cccc13)C(=O)N(O)C2=O)N1CCCCC1	25*	37	21	93	89
Cc1ccc(CN2CCC(c3nc4ccc(Cl)cc4[nH]3)CC2)cc1	/	18	17	/	/
Clc1ccc(-n2ncc3c(N4CCCCCC4)ncnc32)cc1	79	91	98	103	87
CCOC(=O)c1[nH]c(C)c(/C(O)=C2\C(=O)C(=O)N(CCN(C)C)C2c2ccc(C)o2)c1C (configuration not stated)	19*	32	35	97	75
COc1cc2c(=O)n(Cc3ccco3)c(=O)n(CC(=O)c3cccc(Br)c3)c2cc1OC	2.4*	29	4	97	57
CC1=NOC(=O)/C1=C\c1ccc(-c2ccc(Cl)cc2Cl)o1	/	4.7*	8	/	/
COc1ccc(-c2nc3c4c(ncn3n2)-c2ccccc2CC42CCCC2)cc1	/	74	66	/	/
CC1=CC(C)(C)N2C(=O)C3(C(C#N)=C(N)OC4=C3C(=O)CCC4)c3c(C)c(C)cc1c32 (configuration not stated)	/	87	85	/	/
C/C(Cn1nc([N+](=O)[O-])cc1C)=N\NC(=O)c1cccc(Br)c1	/	102	99	/	/
Cc1sc2c(=O)n3c(nc2c1C(=O)NCCCN1CCOCC1)CCCCC3	81	107	1.5*	101	104
O=C(COC(=O)c1cccc(C(F)(F)F)c1)NCc1ccccc1	/	96	97	/	/
COCCCn1c(=N)c(C(=O)NCc2ccc3c(c2)OCO3)cc2c(=O)n3cccc(C)c3nc21	70	/	/	90	82
Cc1nn(-c2ccccc2)c2c1C(c1ccc(O)c(O)c1)N1C(=N2)C(Nc2ccccc2)=Nc2ccccc21 (configuration not stated)	21*	1.1*	1.2*	39*	13*
COc1ccccc1C1c2c(oc3ccc(Cl)cc3c2=O)C(=O)N1c1cc(C)on1 (configuration not stated)	40*	/	/	36*	42
COC(=O)c1ccccc1NC(=O)CSc1nc(-c2ccco2)cc(C(F)(F)F)n1	24*	17	13	62	61
C=CCn1c(O)c(N=NC(=S)Nc2cccc(C)c2)c2ccccc21	22*	13	14	52	48
Cc1nc2ccccc2nc(C)c1=NO	27*	82	99	93	95
COc1cc(CC(=O)OCC(=O)c2ccc3c(c2)OCCO3)cc(OC)c1OC	33*	15	12	53	38
CC(NC(=O)CN(c1cccc(C(F)(F)F)c1)S(=O)(=O)c1ccc(Cl)c([N+](=O)[O-])c1)c1ccccc1 (configuration not stated)	/	5.8*	20	/	/
Cc1ccccc1Nc1nc(-c2sc(NC(=O)c3ccc([N+](=O)[O-])cc3)nc2C)cs1	/	97	93	/	/
N#C/C=C(/N)N1CCN(c2ccc(Cl)c(Cl)c2)CC1	/	92	102	/	/
CC(C)(C)c1ccc(C2(C)NC(=O)N(CC(=O)c3ccc[nH]3)C2=O)cc1 (configuration not stated)	27*	76	69	90	87
Cc1ccc(/C=N/NC(=O)c2cc(C3CC3)nc3ccccc23)o1	/	37	37	/	/
